Assay results: ChEMBL document CHEMBL5120856, “New salicylic acid derivatives, double inhibitors of glycolate oxidase and lactate dehydrogenase, as effective agents decreasing oxalate production” (Eur J Med Chem, 2022)
Active and inactive are the calls of the source. The calls are words filed in the database; no cut-off is given here.

What was measured:
[1] = molecular target: T1, 2-Hydroxyacid oxidase 1 (Homo sapiens) (UniProt Q9UJM8); assay: (§1) Inhibition of N-terminal His-tagged human recombinant glycolate oxidase expressed in Escherichia coli BL21 (DE3) cells using glycolate as substrate at 20 uM preincubated for 5 mins followed by substrate addition and measured after 1 min in the presence of DCHBS by horseradish peroxidase coupled colorimetric method relative to control; details: time 6.0 min
T1 sequence (whole entry): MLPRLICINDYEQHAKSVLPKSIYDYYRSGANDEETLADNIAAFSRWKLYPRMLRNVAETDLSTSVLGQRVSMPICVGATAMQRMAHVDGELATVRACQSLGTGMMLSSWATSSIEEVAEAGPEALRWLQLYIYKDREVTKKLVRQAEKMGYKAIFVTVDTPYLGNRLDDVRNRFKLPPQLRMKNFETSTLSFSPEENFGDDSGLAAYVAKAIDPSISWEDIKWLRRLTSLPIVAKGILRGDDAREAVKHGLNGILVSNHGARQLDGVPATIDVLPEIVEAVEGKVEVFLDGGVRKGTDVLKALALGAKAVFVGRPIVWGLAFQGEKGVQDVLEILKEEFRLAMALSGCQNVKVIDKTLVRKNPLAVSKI

[2] = molecular target: T2, 2-Hydroxyacid oxidase 1 (Mus musculus) (UniProt Q9WU19); assay: as §1, with “mouse” for “human”; details: time 6.0 min
T2 sequence (whole entry): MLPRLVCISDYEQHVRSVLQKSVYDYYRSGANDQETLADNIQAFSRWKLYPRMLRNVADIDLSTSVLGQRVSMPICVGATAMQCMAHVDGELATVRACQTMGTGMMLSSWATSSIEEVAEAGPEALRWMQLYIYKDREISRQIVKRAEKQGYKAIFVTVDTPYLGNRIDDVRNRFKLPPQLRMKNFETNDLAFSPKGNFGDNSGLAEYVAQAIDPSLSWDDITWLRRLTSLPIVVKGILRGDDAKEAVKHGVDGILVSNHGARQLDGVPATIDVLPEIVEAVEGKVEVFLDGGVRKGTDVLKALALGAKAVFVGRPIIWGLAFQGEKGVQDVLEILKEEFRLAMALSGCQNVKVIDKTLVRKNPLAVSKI

2-Hydroxyacid oxidase 1 [3] = molecular target: T3, 2-Hydroxyacid oxidase 1 (Homo sapiens, UniProt Q9UJM8); assay: Inhibition of N-terminal His-tagged human recombinant glycolate oxidase expressed in Escherichia coli BL21 (DE3) cells using glycolate as substrate preincubated for 10 mins followed by substrate addition and measured after 10 mins by Amplex red and horseradish peroxidase based fluorescence assay
T3 sequence (Q9UJM8 whole entry): T1 sequence (whole entry)

2-Hydroxyacid oxidase 1 [4] = molecular target: T4, 2-Hydroxyacid oxidase 1 (Mus musculus, UniProt Q9WU19); assay: Inhibition of N-terminal His-tagged mouse recombinant glycolate oxidase expressed in Escherichia coli BL21 (DE3) cells using glycolate as substrate preincubated for 10 mins followed by substrate addition and measured after 10 mins by Amplex red and horseradish peroxidase based fluorescence assay
T4 sequence (Q9WU19 whole entry): T2 sequence (whole entry)

[5] = molecular target: T5, L-lactate dehydrogenase A chain (Homo sapiens, UniProt P00338); assay: Inhibition of human recombinant LDHA using pyruvate as substrate preincubated for 10 mins followed by substrate addition and measured every 60 sec for 10 mins in the presence of NADH by fluorescence assay
[6] = molecular target: T6, L-lactate dehydrogenase B chain (Homo sapiens, UniProt P07195); assay: Inhibition of human recombinant LDHB using pyruvate as substrate preincubated for 10 mins followed by substrate addition and measured every 60 sec for 10 mins in the presence of NADH by fluorescence assay
T6 sequence (P07195 whole entry): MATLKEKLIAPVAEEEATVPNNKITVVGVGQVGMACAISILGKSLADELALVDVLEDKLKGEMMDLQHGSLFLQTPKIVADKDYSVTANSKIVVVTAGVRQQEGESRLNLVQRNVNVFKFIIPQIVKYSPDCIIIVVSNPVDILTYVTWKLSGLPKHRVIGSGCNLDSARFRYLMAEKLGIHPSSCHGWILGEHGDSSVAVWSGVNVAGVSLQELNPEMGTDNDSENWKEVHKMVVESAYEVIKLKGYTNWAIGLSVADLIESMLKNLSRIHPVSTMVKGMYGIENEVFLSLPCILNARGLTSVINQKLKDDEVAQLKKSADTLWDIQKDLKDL

Hepatocyte [7] = assay: Inhibition of GO/LDHA in hyperoxaluric-primary hepatocyte isolated from Agxt1 knockdown PH1 C57BL/6 mouse assessed as relative oxalate output at 10 uM measured at 24 hrs in the presence of glycolate relative to control; format: cell-based
How it was run: (§2)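 Agxt1-/- mouse primary hepatocytes cultured with 5 mM glycolate, inhibitor at 10 μM; extracellular oxalate measured by colorimetric kit 24 and 48 h after inhibitor addition; relative oxalate = oxalate with inhibitor over oxalate without inhibitor; negative values mean below detection limit; mean of three/four replicates ± SD.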

Hepatocyte [8] = assay: Inhibition of GO/LDHA in hyperoxaluric-primary hepatocyte isolated from Agxt1 knockdown PH1 C57BL/6 mouse assessed as relative oxalate output at 10 uM measured at 48 hrs in the presence of glycolate relative to control; format: cell-based; how it was run: as §2
Hepatocyte [9] = assay: Inhibition of GO/LDHA in hyperoxaluric-primary hepatocyte isolated from Grhpr-knockdown PH2 C57BL/6 mouse assessed as relative oxalate output at 10 uM measured at 24 hrs in the presence of glycolate relative to control; format: cell-based
How it was run: (§3)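 Grhpr-/- mouse primary hepatocytes cultured with 10 mM glycolate, inhibitor at 10 μM; extracellular oxalate determined colorimetrically at 24 and 48 h post-treatment, expressed relative to untreated medium (RO); negative RO means below detection limit; three/four replicates, mean ± SD.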

Hepatocyte [10] = assay: Inhibition of GO/LDHA in hyperoxaluric-primary hepatocyte isolated from Grhpr-knockdown PH2 C57BL/6 mouse assessed as relative oxalate output at 10 uM measured at 48 hrs in the presence of glycolate relative to control; format: cell-based; how it was run: as §3
Hepatocyte [11] = assay: Inhibition of GO/LDHA in hyperoxaluric-primary hepatocyte isolated from Hoga1-knockdown PH3 C57BL/6 mouse assessed as relative oxalate output at 10 uM measured at 24 hrs in the presence of hydroxyproline relative to control; format: cell-based
How it was run: (§4)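 Hoga1-/- mouse primary hepatocytes challenged with 10 mM hydroxyproline, inhibitor 10 μM; extracellular oxalate measured by colorimetric kit 24 and 48 h after dosing, given as ratio to oxalate without inhibitor; negative values are below detection limit; mean of three/four replicates ± SD.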

Hepatocyte [12] = assay: Inhibition of GO/LDHA in hyperoxaluric-primary hepatocyte isolated from Hoga1-knockdown PH3 C57BL/6 mouse assessed as relative oxalate output at 10 uM measured at 48 hrs in the presence of hydroxyproline relative to control; format: cell-based; how it was run: as §4
Hepatocyte [13] = assay: Cytotoxicity against hyperoxaluric-primary hepatocyte isolated from Hoga1-knockdown PH3 C57BL/6 mouse assessed as cell death at 10 uM by MTS assay; format: toxicity, cell-based; details: hepatocytes, Hoga1-knockdown PH3, 10 µM
How it was run: (§5)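 Primary hepatocytes from Agxt1-/- (PH1, 5 mM glycolate), Grhpr-/- (PH2, 10 mM glycolate) or Hoga1-/- (PH3, 10 mM hydroxyproline) mice, incubated with inhibitor at 10 μM; viability followed through the oxalate assay by MTS tetrazolium method.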

Hepatocyte [14] = assay: Cytotoxicity against hyperoxaluric-primary hepatocyte isolated from Grhpr-knockdown PH2 C57BL/6 mouse assessed as cell death at 10 uM by MTS assay; format: toxicity, cell-based; details: hepatocytes, Grhpr-knockdown PH2 (primary hyperoxaluria type 2); how it was run: as §5
Hepatocyte [15] = assay: Cytotoxicity against hyperoxaluric-primary hepatocyte isolated from Agxt1-knockdown PH1 C57BL/6 mouse assessed as cell death at 10 uM by MTS assay; format: toxicity, cell-based; details: hepatocytes, Agxt1-knockdown PH1, 10 µM; how it was run: as §5
Hepatocyte [16] = assay: Inhibition of GO/LDHA in hyperoxaluric-primary hepatocyte isolated from Agxt1 knockdown PH1 C57BL/6 mouse assessed as reduction in extracellular oxalate concentration at 10 uM measured at 48 hrs in the presence of glycolate relative to control; format: cell-based; parameters: scale not given: the % may be the effect or the level left; how it was run: as §2
[17] = Inhibition of GO/LDHA in hyperoxaluric-primary hepatocyte isolated from Agxt1 knockdown PH1 C57BL/6 mouse measured at 24 hrs in the presence of 5 mM glycolate; format: cell-based
How it was run: (§6)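 Agxt1-/- hepatocytes with 5 mM glycolate; eight inhibitor concentrations per replicate; extracellular oxalate measured colorimetrically at 24 or 48 h; EC50 as mean of three/four replicates ± SD.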

[18] = Inhibition of GO/LDHA in hyperoxaluric-primary hepatocyte isolated from Agxt1 knockdown PH1 C57BL/6 mouse measured at 48 hrs in the presence of 5 mM glycolate; format: cell-based; how it was run: as §6
HEK293 = assay: Cytotoxicity against HEK293 cells assessed as reduction in cell viability upto 50 uM measured after 48 hrs by MTT assay; format: toxicity, cell-based; details: human, hek293, 48 h
[19] = molecular target: T5, L-lactate dehydrogenase A chain; assay: Inhibition of human recombinant LDHA using pyruvate as substrate at 10 uM preincubated for 10 mins followed by substrate addition and measured every 60 sec for 10 mins in the presence of NADH by fluorescence assay relative to control; details: time 20.0 min
How it was run: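 Recombinant human LDHA or LDHB (0.015 U/mL) with NADH 150 μM and inhibitor 10 μM in 50 mM phosphate pH 7, 10 min rt baseline read; pyruvate 1 mM added, NADH fluorescence (ex 340/em 460 nm) read every 60 s for 10 min; baseline-corrected slope versus 100% activity control; four replicates.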

2-Hydroxyacid oxidase 1 [20] = molecular target: T3, 2-Hydroxyacid oxidase 1; assay: (§7) Non-competitive mixed inhibition of N-terminal His-tagged human recombinant glycolate oxidase expressed in Escherichia coli BL21 (DE3) cells assessed as inhibition constant using varying concentration of glycolate as substrate measured every 60 sec for 15 mins by Amplex red and horseradish peroxidase based fluorescence assay
2-Hydroxyacid oxidase 1 [21] = molecular target: T4, 2-Hydroxyacid oxidase 1; assay: as §7, with “mouse” for “human”
[22] = molecular target: T5, L-lactate dehydrogenase A chain; assay: Non-competitive inhibition of human recombinant LDHA assessed as inhibition constant using varying concentration of pyruvate as substrate preincubated for 10 mins followed by substrate addition and measured every 60 sec for 10 mins in the presence of NADH by fluorescence assay
[23] = molecular target: T6, L-lactate dehydrogenase B chain; assay: Non-competitive inhibition of human recombinant LDHB assessed as inhibition constant using varying concentration of pyruvate as substrate preincubated for 10 mins followed by substrate addition and measured every 60 sec for 10 mins in the presence of NADH by fluorescence assay
[24] = molecular target: T2, 2-Hydroxyacid oxidase 1 (Mus musculus); assay: Non-competitive mixed inhibition of N-terminal His-tagged mouse recombinant glycolate oxidase expressed in Escherichia coli BL21 (DE3) cells assessed as decrease in Vmax with increase in apparent Km using glycolate as substrate upto 60 microM
[25] = Inhibition of GO/LDHA in hyperoxaluric-primary hepatocyte isolated from Grhpr-knockdown PH2 C57BL/6 mouse measured at 24 hrs in the presence of 10 mM glycolate; format: cell-based
How it was run: (§8)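 Grhpr-/- hepatocytes with 10 mM glycolate; eight inhibitor concentrations per replicate; colorimetric extracellular oxalate at 24 or 48 h; EC50 as mean of three/four replicates ± SD.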

[26] = Inhibition of GO/LDHA in hyperoxaluric-primary hepatocyte isolated from Grhpr-knockdown PH2 C57BL/6 mouse measured at 48 hrs in the presence of 10 mM glycolate; format: cell-based; how it was run: as §8

inhibition [1]	inhibition [2]	IC50 (2-Hydroxyacid oxidase 1 [4])	IC50 [5]	IC50 [6]	Compound	fold change (FC) (Hepatocyte [7])	fold change (FC) (Hepatocyte [9])	fold change (FC) (Hepatocyte [10])	fold change (FC) (Hepatocyte [11])	fold change (FC) (Hepatocyte [12])	Activity (Hepatocyte [13])	Activity (Hepatocyte [14])	Activity (Hepatocyte [15])	Activity (HEK293)	further results
< 50%	< 50%	–	–	–	O=C(O)c1cc(-c2ccc(CNCc3cccnc3)o2)ccc1O	–	–	–	–	–	–	–	–	–	–
–	–	8 µM	2.3 µM	4.3 µM	CCN(CC)CC.O=C(O)c1cc(-c2ccc(CN(Cc3ccccc3)Cc3ccco3)o2)ccc1O	-0.09	0.31	0.34	0.22	0.3	Non-Toxic	Non-Toxic	Non-Toxic	–	IC50 (2-Hydroxyacid oxidase 1 [3]): 16.8 µM; fold change (FC) (Hepatocyte [8]): 0.42; Activity (Hepatocyte [16]): 60%; EC50 [17]: 0.5 µM; EC50 [18]: 0.6 µM
–	–	–	–	–	COc1cccc2c1C(=O)c1c(O)c3c(c(O)c1C2=O)C[C@@](O)(C(=O)CO)C[C@@H]3O[C@H]1C[C@H](N)[C@H](O)[C@H](C)O1 [DOXORUBICIN]	–	–	–	–	–	–	–	–	Non-Toxic	–
< 50%	< 50%	–	8 µM	–	O=C(O)c1cc(-c2ccc(CNCc3ccc([N+](=O)[O-])cc3)o2)ccc1O	–	–	–	–	–	–	–	–	–	–
–	–	0.8 µM	1.6 µM	2.3 µM	C#CCN(Cc1ccc(-c2ccc(O)c(C(=O)O)c2)o1)Cc1ccc(-c2ccc(O)c(C(=O)O)c2)o1.N.N	0.44	0.2	0.25	0.21	0.52	Non-Toxic	Non-Toxic	Non-Toxic	Non-Toxic	IC50 (2-Hydroxyacid oxidase 1 [3]): 2 µM
< 50%	< 50%	–	–	–	O=C(O)c1cc(-c2ccc(CNCc3ccc(O)cc3)o2)ccc1O	–	–	–	–	–	–	–	–	–	inhibition [19]: 18%
< 50%	< 50%	–	–	–	O=C(O)c1cc(-c2ccc(CN3CCCCC3)o2)ccc1O	–	–	–	–	–	–	–	–	–	–
–	–	5.4 µM	1.5 µM	5.9 µM	N.O=C(O)c1cc(-c2ccc(CNc3ccc([N+](=O)[O-])cc3)o2)ccc1O	0.04	0.6	0.88	0.18	0.1	Non-Toxic	Non-Toxic	Non-Toxic	Non-Toxic	IC50 (2-Hydroxyacid oxidase 1 [3]): 10.3 µM; fold change (FC) (Hepatocyte [8]): 0.5; Activity (Hepatocyte [16]): 50%; EC50 [17]: 0.6 µM; EC50 [18]: 1.6 µM
–	–	–	–	–	CC(C)(C)C(O)/C=C/c1ccc2c(c1)OCO2 (configuration not stated) [STIRIPENTOL]	–	0.27	0.33	0.7	0.49	Non-Toxic	Non-Toxic	Non-Toxic	–	–
–	–	14.4 µM	–	29 µM	O=Cc1ccc(-c2ccc(O)c(C(=O)O)c2)o1	–	–	–	–	–	Non-Toxic	Non-Toxic	Non-Toxic	Non-Toxic	Ki (2-Hydroxyacid oxidase 1 [20]): 18.2 µM; Ki (2-Hydroxyacid oxidase 1 [21]): 7.9 µM; Ki [22]: 1.4 µM; Ki [23]: 12.9 µM; inhibition [24]: Active; Activity (Hepatocyte [16]): 60%; EC50 [17]: 3.5 µM; EC50 [25]: 1.8 µM; EC50 [18]: 8.4 µM; EC50 [26]: 1.9 µM
< 50%	< 50%	–	–	–	COc1ccc(CNCc2ccc(-c3ccc(O)c(C(=O)O)c3)o2)cc1	–	–	–	–	–	–	–	–	–	inhibition [19]: 18%
< 50%	< 50%	–	2.5 µM	3.3 µM	N.O=C(O)c1cc(-c2ccc(CNCc3ccccc3)o2)ccc1O	0.18	–	–	–	–	Non-Toxic	Non-Toxic	Non-Toxic	–	fold change (FC) (Hepatocyte [8]): 0.63
